Results taken from the M2OR odorant receptor database.

The molecules below were run against T1, UniProt Q7TRX0. Settings: stereoisomer not certain.
T1 sequence (whole entry): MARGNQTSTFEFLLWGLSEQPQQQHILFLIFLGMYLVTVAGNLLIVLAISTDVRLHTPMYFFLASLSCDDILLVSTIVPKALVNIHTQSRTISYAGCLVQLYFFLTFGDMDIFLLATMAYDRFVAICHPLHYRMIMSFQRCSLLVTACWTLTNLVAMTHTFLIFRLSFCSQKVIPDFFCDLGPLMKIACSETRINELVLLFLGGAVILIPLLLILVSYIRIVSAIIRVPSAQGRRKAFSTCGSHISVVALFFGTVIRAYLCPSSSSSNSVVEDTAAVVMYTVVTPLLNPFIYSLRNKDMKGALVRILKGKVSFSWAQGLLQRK
Summary of the method: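 Each entry records the cell line, G-protein, co-transfected protein and tags used. Methods varied with the source, often transient luciferase assays in mammalian cell lines. A receptor–molecule pair is called responsive (active) if the original authors judged its signal statistically different from baseline and non-responsive (inactive) otherwise.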

Odorant receptor agonist call, inactive:
CC(=O)OCc1ccc2c(c1)OCO2
CC(=O)C=CC1=C(C)CCCC1(C)C
Cc1ccc(OC(=O)C(C)C)cc1
C=CC(=O)CCCCC
CCCCC=O
CCOC(=O)CC(C)C
CCCC(C)C(=O)OCC (stereo not drawn)
Cc1c(C)c(C)c(C=O)c(C)c1C
CCSCC
CSSCc1ccco1
OCC=Cc1ccccc1
CCN(CC)CC
CC(=O)OC1(C)CCC23CC1C(C)(C)C2CCC3C (stereo not drawn)
CSSSC
C=C(C)C1CCC2(C)OC2C1 (stereo not drawn)
CCC=CCCC=CC=O
COc1nccnc1C(C)C
c1ccc2ncccc2c1
CCCCCCCCCCOC(C)=O
CCC=CCCCCC=O
C=C(CC)CCCC(C)(C)O
CC(=O)C1(C)CC2=C(CCCC2(C)C)CC1C (stereo not drawn)
C1CCOC1
CC1(C)CC(=O)CC(=O)C1
CC(=O)OCCc1ccccc1
CCCO
CC(C)CS
CCCCCC(C)O (stereo not drawn)
CCCCCC(=Cc1ccccc1)C(OC)OC
CCCCCCCCCCCO
CCCCCOC(=O)CC
CCCC=O
CCCCCCCCOC=O
